Data from ChEMBL document CHEMBL1124083, “Synthesis and biological properties of actinomycin D chromophoric analogues substituted at carbon 7 with aziridine and cyclopropyl functions” (J Med Chem, 1988).
Values after ≈ are worked out from the molar mass of the structure shown. *1 amine or outer side, *2 acyl side, *3 side chain or, on linkers, in order; H or OH if unused. Where a SMILES comes first, the peptide text is derived from it. Bridges are numbered along the chain shown (N, C = ends). Roman numbers before positions name the chains, in order. [ ]: non-standard residue; d: D form. Actinocin(9to1) = Cc1c2oc3c(C)ccc(C(=O)[*:1])c3nc-2c(C(=O)[*:2])c(N)c1=O; NMeV = CN[C@H](C(=O)O)C(C)C; Sar = CNCC(=O)O

Assays:
[1] = The delta Tm value is a measure of a stabilization of the DNA helical structure as consequence of compound binding; type: ADME
In short: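 Calf-thymus DNA at 5.0 × 10⁻⁵ M with drug at 2.5 × 10⁻⁵ M in 0.01 M phosphate buffer (pH 7) containing 10⁻⁵ M EDTA. Thermal denaturation curves were recorded. ΔTm is the Tm of the DNA–drug complex minus the Tm of DNA alone.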

[2] = system: B16; assay: In vitro antitumor activity against murine melanoma cells (B16 melanoma cells); type: functional; conditions: Mus musculus, read-out: ID50 (the source's name)
In short: (§1)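 Cells grown in suspension culture and exposed to compound for 48 h. Compounds dissolved in Me₂SO-saline, with less than 1% Me₂SO in the final growth medium. ID50 is the concentration in ng/mL giving 50% growth inhibition. Values are the mean of three experiments; SD ranged from 8% to 10% of the mean.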

[3] = system: CCRF-CEM; assay: In vitro antitumor activity against human leukemic lymphoblastic cells (CCRF-CEM); type: functional; conditions: read-out: ID50 (the source's name); in short: as §1

In the case of `Cc1c2oc3c(C)c(OCC4CN4)cc(C(=O)N[C@@H]4C(=O)N[C@H](C(C)C)C(=O)N5CCC[C@H]5C(=O)N(C)CC(=O)N(C)[C@@H](C(C)C)C(=O)O[C@@H]4C)c3nc-2c(C(=O)N[C@@H]2C(=O)N[C@H](C(C)C)C(=O)N3CCC[C@H]3C(=O)N(C)CC(=O)N(C)[C@@H](C(C)C)C(=O)O[C@@H]2C)c(N)c1=O` (some centres not stated), the “Delta Tm” value [1] was 2.8 C, the IC50 [2] was 0.11 µg/mL (≈ 0.0829 µM) and the IC50 [3] was 0.076 µg/mL (≈ 0.0573 µM).

For `Cc1c2oc3c(C)c(OCC4CC4)cc(C(=O)N[C@@H]4C(=O)N[C@H](C(C)C)C(=O)N5CCC[C@H]5C(=O)N(C)CC(=O)N(C)[C@@H](C(C)C)C(=O)O[C@@H]4C)c3nc-2c(C(=O)N[C@@H]2C(=O)N[C@H](C(C)C)C(=O)N3CCC[C@H]3C(=O)N(C)CC(=O)N(C)[C@@H](C(C)C)C(=O)O[C@@H]2C)c(N)c1=O`, the “Delta Tm” value [1] was -0.6 C, the IC50 [2] was 0.038 µg/mL (≈ 0.0287 µM) and the IC50 [3] was 0.055 µg/mL (≈ 0.0415 µM).

In the case of `Cc1c2oc3c(C)c(OCC(C)N)cc(C(=O)N[C@@H]4C(=O)N[C@H](C(C)C)C(=O)N5CCC[C@H]5C(=O)N(C)CC(=O)N(C)[C@@H](C(C)C)C(=O)O[C@@H]4C)c3nc-2c(C(=O)N[C@@H]2C(=O)N[C@H](C(C)C)C(=O)N3CCC[C@H]3C(=O)N(C)CC(=O)N(C)[C@@H](C(C)C)C(=O)O[C@@H]2C)c(N)c1=O` (some centres not stated), the “Delta Tm” value [1] was 4.8 C, the IC50 [2] was 0.055 µg/mL (≈ 0.0414 µM) and the IC50 [3] was 0.06 µg/mL (≈ 0.0452 µM).

With `Cc1c2oc3c(C)c(OCCNCCO)cc(C(=O)N[C@@H]4C(=O)N[C@H](C(C)C)C(=O)N5CCC[C@H]5C(=O)N(C)CC(=O)N(C)[C@@H](C(C)C)C(=O)O[C@@H]4C)c3nc-2c(C(=O)N[C@@H]2C(=O)N[C@H](C(C)C)C(=O)N3CCC[C@H]3C(=O)N(C)CC(=O)N(C)[C@@H](C(C)C)C(=O)O[C@@H]2C)c(N)c1=O` the “Delta Tm” value [1] was 1.9 C and the IC50 [3] was 0.5 µg/mL (≈ 0.368 µM).

With `Cc1c2oc3c(C)c(OCCN4CC4)cc(C(=O)N[C@@H]4C(=O)N[C@H](C(C)C)C(=O)N5CCC[C@H]5C(=O)N(C)CC(=O)N(C)[C@@H](C(C)C)C(=O)O[C@@H]4C)c3nc-2c(C(=O)N[C@@H]2C(=O)N[C@H](C(C)C)C(=O)N3CCC[C@H]3C(=O)N(C)CC(=O)N(C)[C@@H](C(C)C)C(=O)O[C@@H]2C)c(N)c1=O` the “Delta Tm” value [1] was 1.8 C, the IC50 [2] was 0.14 µg/mL (≈ 0.104 µM) and the IC50 [3] was 0.3 µg/mL (≈ 0.224 µM).

In the case of `Cc1c2oc3c(C)ccc(C(=O)N[C@@H]4C(=O)N[C@H](C(C)C)C(=O)N5CCC[C@H]5C(=O)N(C)CC(=O)N(C)[C@@H](C(C)C)C(=O)O[C@@H]4C)c3nc-2c(C(=O)N[C@@H]2C(=O)N[C@H](C(C)C)C(=O)N3CCC[C@H]3C(=O)N(C)CC(=O)N(C)[C@@H](C(C)C)C(=O)O[C@@H]2C)c(N)c1=O` [DACTINOMYCIN] (I: T[dV]P[Sar][NMeV] / II: T[dV]P[Sar][NMeV]; ester I:1-I:C, II:1-II:C; linker I:N-II:N via Actinocin(9to1)), the “Delta Tm” value [1] was 8 C, the IC50 [2] was 0.0033 µg/mL (≈ 0.00263 µM) and the IC50 [3] was 0.013 µg/mL (≈ 0.0104 µM).
